Measurements from ChEMBL document CHEMBL2380307, “Discovery of diarylurea P2Y(1) antagonists with improved aqueous solubility” (Bioorg Med Chem Lett, 2013).
Blank lines part the entries; values can stand above or below the compound they belong to.

Legend:
[1] = Oral bioavailability in rat at 1 mg/kg; assay type: ADME, organism-based; conditions: in vivo
Method in brief: (§1)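 Rat PK. Dosing was either 1 mg/kg IV/PO in 10% DMAC/10% EtOH/10% cremophor/70% H2O, or 1 mg/kg IV in 10% EtOH/10% cremophor/80% H2O, or 2 mg/kg IV with 5 mg/kg PO in 10% EtOH/10% cremophor/80% H2O. Read-outs: CL, Vss, t1/2, F.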

[2] = Half life in rat at 1 mg/kg, iv and po; assay type: ADME, organism-based; parameters: dose 1 mg/kg, route oral; conditions: in vivo; method in brief: as §1
[3] = system: Rattus norvegicus; assay: Volume of distribution at steady state in rat at 1 mg/kg, iv and po; assay type: ADME, organism-based; parameters: dose 1 mg/kg, route oral; conditions: in vivo
Method in brief: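 Rats dosed at 1 mg/kg by both IV and PO routes in 10% DMAC/10% EtOH/10% cremophor/70% H2O. Steady-state volume of distribution was derived from the IV plasma profile.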

[4] = (§2) Metabolic stability in rat liver microsomes assessed as compound remaining after 10 mins; assay type: ADME, Microsome; conditions: liver microsomes, read-out: Stability
Method in brief: (§3)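 Liver microsomes incubated for 10 min; read-out is percentage of parent remaining.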

[5] = Permeability from apical to basolateral side of human Caco2 cells; assay type: ADME, cell-based; conditions: Caco-2, read-out: permeability
[6] = Lipophilicity, log P of the compound by RP-HPLC analysis; assay type: physicochemical
[7] = (§4) Metabolic stability in human liver microsome assessed as compound remaining after 10 mins; assay type: ADME, microsomes; conditions: liver microsomes, read-out: Stability
[8] = system: Liver microsomes; assay: as §4; assay type: ADME; conditions: microsomes, 10 min
[9] = system: Liver microsomes; assay: as §2; assay type: ADME, Microsome; conditions: microsomes, 10 min; method in brief: as §3
[10] = Half life in rat at 2 mg/kg, iv and 5 mg/kg, po; assay type: ADME, organism-based; conditions: in vivo; method in brief: as §1
[11] = Volume of distribution at steady state in rat at 2 mg/kg, iv and 5 mg/kg, po; assay type: ADME, organism-based; conditions: in vivo, read-out: Vdss
Method in brief: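 Rats given 2 mg/kg IV and 5 mg/kg PO in 10% EtOH/10% cremophor/80% H2O. Vss was obtained from the IV pharmacokinetic profile.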

[12] = Oral bioavailability in rat at 5 mg/kg; assay type: ADME, organism-based; conditions: in vivo; method in brief: as §1
[13] = Clearance in rat at 2 mg/kg, iv and 5 mg/kg, po; assay type: ADME, organism-based; conditions: in vivo; method in brief: as §1
[14] = system: Plasma; assay: Plasma concentration in rat at 1 mg/kg, iv followed by administered 5 mg/kg/hr of sustaining dose; assay type: ADME, organism-based; conditions: in vivo
Method in brief: (§5)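 Rats pretreated IV with a loading dose plus sustaining infusion (1 + 2.5, 1 + 5, 1 + 10 or 1 + 25 mg/kg + mg/kg/h). Arterial thrombosis was induced with FeCl2, and thrombus weight was measured; plasma concentrations were measured at each dose. n=6–8 per dose. Vehicle controls received 10% DMA/90% 5% dextrose IV.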

[15] = system: Plasma; assay: Plasma concentration in rat at 1 mg/kg, iv followed by administered 25 mg/kg/hr of sustaining dose; assay type: ADME, organism-based; conditions: in vivo; method in brief: as §5
[16] = Half life in rat at 1 mg/kg, iv; assay type: ADME, organism-based; parameters: dose 1 mg/kg, route intravenous; conditions: in vivo; method in brief: as §1
[17] = system: Plasma; assay: Plasma concentration in rabbit cuticle bleeding model at 15 mg/kg, iv followed by administered 23.4 mg/kg/hr of sustaining dose; assay type: ADME, organism-based, Oryctolagus cuniculus; conditions: in vivo
Method in brief: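 Rabbit cuticle bleeding model with IV loading dose plus sustaining infusion (15 or 9 mg/kg + 23.4 mg/kg/h). Measured ex vivo platelet aggregation blockade, cuticle bleeding time, average plasma concentration and blood pressure.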

[18] = Volume of distribution at steady state in rat at 1 mg/kg, iv; assay type: ADME, organism-based; parameters: dose 1 mg/kg, route intravenous; conditions: in vivo, read-out: Vdss
Method in brief: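 Rat PK: single 1 mg/kg IV dose in 10% EtOH/10% cremophor/80% H2O. Vss was derived from plasma concentration–time data.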

[19] = system: Plasma; assay: Plasma concentration in rat at 1 mg/kg, iv followed by administered […] of sustaining dose; assay type: ADME, organism-based; conditions: in vivo
[20] = Clearance in rat at 1 mg/kg, iv; assay type: ADME, organism-based; parameters: dose 1 mg/kg, route intravenous; conditions: in vivo; method in brief: as §1
[21] = system: Plasma; assay: Plasma concentration in rat at 1 mg/kg, iv followed by administered 10 mg/kg/hr of sustaining dose; assay type: ADME, organism-based; conditions: in vivo; method in brief: as §5

SMILES: CN(C)CC(C)(C)COc1ccc(NC(=O)Nc2cccnc2Oc2ccccc2[Si](C)(C)C)cc1
remaining at 10 min [7]: 29% | logP [6]: 4.7

SMILES: CC(C)(C)c1ccccc1Oc1ncccc1NC(=O)Nc1ccc(N2CCCCC2)cc1
logP [6]: 5.5

SMILES: CN(C)Cc1ccc(-c2ccc(NC(=O)Nc3cccnc3Oc3ccccc3C(C)(C)C)c(F)c2)cc1
logP [6]: 5.4

SMILES: CN(C)Cc1ccc(NC(=O)Nc2cccnc2Oc2ccccc2C(C)(C)C)c(F)c1
logP [6]: 4.2

SMILES: CC(C)(C)c1ccccc1Oc1ncccc1NC(=O)Nc1ccc(N2CCOCC2)cc1F
logP [6]: 4.5

SMILES: CC(C)(C)c1ccccc1Oc1ncccc1NC(=O)Nc1ccc(OCC2CCN(Cc3ccccc3)CC2)cc1F
logP [6]: 5.8

SMILES: CN(C)CC(C)(C)COc1ccc(NC(=O)Nc2cccnc2Oc2ccccc2C(C)(C)C)c(F)c1
Stability [8]: Unstable | Stability [9]: Unstable | logP [6]: 5.2

SMILES: CC(C)CN1CCC(COc2ccc(NC(=O)Nc3cccnc3Oc3ccccc3C(C)(C)C)cc2)CC1
logP [6]: 4.5

SMILES: CN(C)Cc1cccc(-c2ccc(NC(=O)Nc3cccnc3Oc3ccccc3C(C)(C)C)c(F)c2)c1
logP [6]: 5.5

SMILES: CC(C)CN1CCC(COc2ccc(NC(=O)Nc3cccnc3Oc3ccccc3C(C)(C)C)c(F)c2)CC1
half-life [10]: 3.4 h | Vd [11]: 5 L/kg | remaining at 10 min [4]: 67% | Papp A→B [5]: 1.6 ×10⁻⁶ cm/s | logP [6]: 5.2 | bioavailability [12]: 40% | clearance [13]: 22 mL/min/kg

SMILES: CN(C)CC(C)(C)COc1ccc(NC(=O)Nc2cccnc2Oc2ccccc2C(C)(C)C)cc1
remaining at 10 min [7]: 12% | Stability [9]: Unstable | logP [6]: 5.1

SMILES: CC(C)(C)c1ccccc1Oc1ncccc1NC(=O)Nc1ccc(-c2ccccc2CO)cc1F
logP [6]: 5.5

SMILES: CC(C)CCN1CCC(COc2ccc(NC(=O)Nc3cccnc3Oc3ccccc3C(C)(C)C)c(F)c2)CC1
logP [6]: 5.5

SMILES: CC(C)(C)c1ccccc1Oc1ncccc1NC(=O)Nc1ccc(N2CCN(Cc3ccccc3)CC2)cc1
logP [6]: 5.8

SMILES: CN(C)Cc1ccccc1-c1ccc(NC(=O)Nc2cccnc2Oc2ccccc2C(C)(C)C)c(F)c1
concentration [14]: 3.6 µM | concentration [15]: 13.7 µM | half-life [16]: 1.5 h | Stability [8]: Unstable | concentration [17]: 5 µM | Vd [18]: 8.7 L/kg | concentration [19]: 1.3 µM | remaining at 10 min [4]: 24% | logP [6]: 5.3 | clearance [20]: 158 mL/min/kg | concentration [21]: 8.5 µM

SMILES: CC(C)N1CCC(COc2ccc(NC(=O)Nc3cccnc3Oc3ccccc3C(C)(C)C)c(F)c2)CC1
logP [6]: 3.8

Continued, values first:

bioavailability [1]: 7% | half-life [2]: 15 h | Vdss [3]: 5.6 L/kg | remaining at 10 min [4]: 86% | Papp A→B [5]: 2.1 ×10⁻⁶ cm/s | logP [6]: 5.7
SMILES: CC(C)(C)c1ccccc1Oc1ncccc1NC(=O)Nc1ccc(OC(F)(F)F)cc1

logP [6]: 5.2
SMILES: COCC1(c2ccc(NC(=O)Nc3cccnc3Oc3ccccc3C(C)(C)C)cc2)CC1

logP [6]: 3.2
SMILES: CC(C)(C)c1ccccc1Oc1ncccc1NC(=O)Nc1ccc(N2CCNCC2)cc1

logP [6]: 4.6
SMILES: CC(C)(C)c1ccccc1Oc1ncccc1NC(=O)Nc1ccc(C2(CO)CC2)cc1

logP [6]: 3.7
SMILES: CC(C)(C)c1ccccc1Oc1ncccc1NC(=O)Nc1ccc(C2(CN3CCCC3)CC2)cc1

logP [6]: 3.9
SMILES: CN1CCN(c2ccc(NC(=O)Nc3cccnc3Oc3ccccc3C(C)(C)C)cc2)CC1

logP [6]: 5.1
SMILES: COC(=O)C1(c2ccc(NC(=O)Nc3cccnc3Oc3ccccc3C(C)(C)C)cc2)CC1
